The sample as a whole holds a higher share of hits than the screen did.
L major viab = reduces viability of Leishmania major promastigotes. resazurin fluorescence viability. inhibition, % at 10 µM. hit rate 9% among 200,000. AID 1063; in the data active means inhibition above about 50%;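 further: promastigotes grown with compound for 44 hours at 28 °C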
UPR XBP1 act = activators of adaptive arm of unfolded protein response (XBP1). activation, % at 20 µM. CHO-XBP1 luciferase reporter, IRE1-XBP1 UPR activation, luminescence; percent of tunicamycin response, DMSO as zero. AID 463104. hit rate 0.33% among 330,000;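 active means versus positive control, 20 µM dose yields 30% or more activation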;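 further: 100% = tunicamycin at 10 µg/mL and 0% = DMSO only wells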
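Material: CHO-XBP1 cells stably carrying IRE1-XBP1-driven luciferase reporter | Medium: F12 with 10% serum | Compound dosing: 20 µM single concentration, DMSO 1% | Incubation: Overnight seeding at 37 °C, 6 h compound treatment at 37 °C | Detection: Steady-Glo luminescence read | Read-out basis: % activation of reporter signal versus tunicamycin and DMSO controls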
T cruzi repl = T. cruzi replication inhibition; T. cruzi beta-gal in NIH3T3, luminescence, 90 h; inhibition, % (no concentration beside the values); hit rate 1.4% among 300,000;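 active means mean inhibition across valid replicates above about 55%, limit read from the data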;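 further: signal also drops with host cell toxicity which is not excluded here; 0% = plate median of DMSO wells and 100% = zero luminescence signal; higher percent means less beta-gal luminescence so fewer parasites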
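Assay system: NIH/3T3 fibroblasts plus reporter T. cruzi. Amount: NIH/3T3 cells, 5,000 per well. Buffer or medium: DMEM, 2% fetal bovine serum. Doses: compound pinned at 50 nL/well, DMSO. Schedule: ≥90 h infection period, 3 h prior cell attachment. Signal: luminescent β-galactosidase signal after 60 min lysis. Read-out: parasite load inhibition, %.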
Dynein cargo inh = dynein cargo transport inhibition; 3617.4 mouse cells, GR-EGFP nuclear translocation imaging; test concentration mostly 20 µM; stimulated with dexamethasone, 1 µM; active compounds read low; z-score, hits read low; hit rate 0.47% among 220,000; AID 1381;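 active means plate z-score of nuclear minus cytoplasmic receptor signal below a set negative limit, without overly bright fluorescence or cell loss, cut at about -3.5 in these data, passing the limit was not always enough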;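 further: z-score of nuclear minus cytoplasmic ring GR-EGFP intensity difference per well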
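Buffer or medium: tet-free, stripped-serum medium; Also added: dexamethasone, 1.0 µM final; Technique: high-content fluorescence imaging after fixation; Times: 48 h induction, 1 h compound, 30 min dex at 37 °C; Read-out: per-cell GR-EGFP intensity, nucleus versus surrounding cytoplasmic ring, well-averaged.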
CHOP inhibitor = blocks CHOP induction under ER stress; hit rate 3.8% among 220,000; CHO-K1 CHOP-promoter luciferase, tunicamycin-induced, 15-18 h; inhibition, % at 10 µM; AID 2732;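 active means compounds that reduced the stress-induced luciferase reporter signal by more than about 70% of percent inhibition, limit read from the data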;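 further: 0% = tunicamycin plus vehicle and 100% = wells without tunicamycin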
UPR CHOP act = activators of apoptotic arm of unfolded protein response (CHOP); CHO-CHOP luciferase reporter, UPR activation, luminescence; percent of tunicamycin response over DMSO baseline; hit rate 0.34% among 330,000; activation, % at 10 µM; AID 449763;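 active means at 10 µM dose, activation of 40% or more, normalized to positive control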;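 further: 100% = tunicamycin at 10 µg/mL and 0% = DMSO alone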
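System: CHO-CHOP luciferase reporter cell line; amount: 500 cells/well; buffer or medium: F12 medium containing 10% fetal bovine serum; incubation: 6 h compound exposure at 37 °C after overnight seeding; measured by: luciferase luminescence after 10 min with Steady-Glo reagent; evaluation: % reporter activation, DMSO baseline versus tunicamycin full activation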
* hit, by the source's call; ? = inconclusive; · = not tested or not shown.

SMILES	L major viab	UPR XBP1 act	T cruzi repl	Dynein cargo inh	CHOP inhibitor	UPR CHOP act
O=[N+]([O-])c1cc([N+](=O)[O-])c(Oc2cc(Cl)ccc2Cl)cc1NC1CCCCCCC1	·	-0.5	-16.2	·	·	0.0
COc1ccc(N2CCN(S(=O)(=O)CCNC(=O)/C=C/c3ccccc3)CC2)cc1	·	-1.2	1.2	·	·	-0.9
Cc1cccc(C(=O)CC(=O)c2cc(Cl)ccc2O)c1	99.3*	5.2	31.4	-1.6	107.7*	12.8
COc1cccc2c(N/N=C/c3ccccc3)cc(C)nc12	·	-3.7	1.1	·	·	0.9
COc1cccc(OCc2nnc(SCC(=O)NCc3ccco3)n2CCc2ccccc2)c1	91.2*	-1.3	10.9	-1.35	23.1	-1.8
COCCCNCCCOc1ccc(Cl)cc1Br	87.8*	1.6	46.9	0.0359	10.0	0.1
CCCCN1C(=O)NC(c2ccc(OC)cc2)C(C(=O)OCc2ccccc2)=C1C (configuration not stated)	·	-2.4	34.2	·	·	0.6
N#Cc1ccc(Oc2c(Cl)cncc2Cl)cc1	·	-2.1	-6.9	·	·	0.8
NC(=O)c1ccc(C(F)(F)F)n(Cc2cccc(Cl)c2)c1=O	6.9	1.4	6.6	1.32	72.2*	-0.5
COc1cccc(-n2c(SCC(=O)N3CCCCC3)nc3c([nH]c4ccccc43)c2=O)c1	-2.1	9.0	7.2	-0.278	71.1*	2.9
COc1cccc(N2C(=O)C3CCCN3C2=S)c1 (configuration not stated)	·	3.4	-3.5	·	·	1.0
CCCCC1CCC(C(=O)N(C)CC(=O)Nc2cccc(OC)c2)CC1 (configuration not stated)	·	0.8	·	·	·	0.2
COc1cccc(-c2c(C(=O)N/N=C(\C)c3cccnc3)nnn2-c2nonc2N)c1	·	-2.3	-4.1	·	·	-1.0
C=CCSC1=N/C(=C\c2ccc(C)o2)C(=O)S1	-7.4	7.2	-2.6	-0.0663	71.5*	-2.4
CCCc1nnc(NC(=O)CCC(=O)NCc2ccc(OC)cc2)s1	·	-2.2	-8.4	-0.751	16.7	2.3
Oc1ccc2ccccc2c1C=NC1CCCCC1	62.1*	-2.0	-20.3	1.86	-8.8	3.6
c1ccc(-c2cn(-c3ccccc3)c3[n+]2CCS3)cc1	16.9	-0.5	68.1*	-0.162	16.1	1.3
N#Cc1ccsc1NC(=O)COC(=O)CCCSc1nc2ccccc2s1	3.7	-1.7	-10.4	2.88	72.8*	-1.1
COc1ccc(C(C(=O)NC2CCCC2)N(Cc2ccccc2)C(=O)CNC(=O)c2ccco2)cc1 (configuration not stated)	66.7*	-2.8	-8.5	-0.914	-3.8	0.2
COc1ccc(C(=O)COC(=O)c2sc(C)nc2C)cc1F	·	-2.7	·	·	·	-0.3
Cc1ccc(-c2[nH]nc3c2C(c2cccnc2)C(C#N)=C(N)O3)cc1 (configuration not stated)	70.9*	2.4	-4.8	-0.328	31.1	-1.3
C=CCOC(=O)C(C#N)c1nc2ccccc2nc1N1CCN(Cc2ccccc2)CC1 (configuration not stated)	50.7*	-1.8	·	0.224	8.4	0.8
O=c1c(C=Nc2cccc(C(F)(F)F)c2)c[nH]n1-c1cccc(Cl)n1	-2.2	0.1	-0.6	0.0118	52.6	3.0
COCC1CCCN(Cc2cn(Cc3ccccc3)nc2-c2cc3ccccc3o2)C1 (configuration not stated)	63.9*	1.4	?	0.0709	32.8	1.2
CN(CC(=O)Nc1ccccc1Cl)C(=O)COC(=O)c1cnccn1	·	2.1	-7.8	·	·	1.2
C1CCC(c2nn3c(-c4n[nH]c5c4CCC5)nnc3s2)CC1	38.2	3.0	13.0	-0.561	12.4	0.7
CN(CCOCCOc1ccc(Cl)cc1Br)Cc1ccccc1	87.2*	1.3	28.6	-0.999	-26.7	0.6
CC1=CN2C(=N)/C(=C/c3ccc(Sc4ccc(Cl)cc4)o3)C(=O)N=C2S1	6.3	-0.4	-6.8	0.235	76.7*	5.8

Screens: PubChem, several laboratories
